Experimental data reported in ChEMBL document CHEMBL3272139, “2,5-Bis(3,4-dimethoxybenzyl)cyclopentylamine, a peripheral dopamine blocking agent” (J Med Chem, 1978).
Calls of active or inactive are those of the source.

Legend:
Canis familiaris [1] = test: Reduction in dopamine-induced depressor response in pentobarbital-anesthesized, morphine-premedicated, atropinized, right femoral artery and vein-cannulated mongrel dog assessed as half life of drug action at 6 ug/kg; format: functional, organism-based; settings: Canis lupus familiaris
Outline: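 Single atropinized dog given 6 µg/kg test drug iv. Residual blockade was measured every 5 min against a 5 µg/kg dopamine challenge. Half-life came from a linear plot of log residual blockade vs time.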

Canis familiaris [2] = test: Inhibition of N-isopropylnorepinephrine-induced chronotropic effects in pentobarbital-anesthesized, morphine-premedicated, atropinized, right femoral artery and vein-cannulated mongrel dog up to 71 umol/kg; format: functional, organism-based; settings: Canis lupus familiaris
Canis familiaris [3] = species on record: Canis familiaris; test: Reduction in dopamine-induced depressor response in pentobarbital-anesthesized, morphine-premedicated, atropinized, right femoral artery and vein-cannulated mongrel dog assessed as threshold dose required for reduction; format: functional, Canis lupus familiaris
Mus musculus [4] = test: Potentiation of apomorphine-induced sterotypic climbing in ip dosed Swiss-Webster mouse administered for 7 days; format: functional
Canis familiaris [5] = test: Reduction in dopamine-induced depressor response in pentobarbital-anesthesized, morphine-premedicated, atropinized, right femoral artery and vein-cannulated mongrel dog at 12 to 17 umol/kg in presence of alpha-adrenergic blocker phenoxybenzamine; format: functional, organism-based; settings: Canis lupus familiaris
Outline: (§1)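 Atropinized mongrel dogs pretreated with phenoxybenzamine, 5 mg/kg, to remove the dopamine pressor action. Depressor response was evoked with dopamine, 3 µg/kg iv. Test drug was given iv in 2 mL saline. ED50 was taken from a linear plot of log dose vs % antagonism of the dopamine depressor effect.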

Canis familiaris [6] = species on record: Canis familiaris; test: Cardiovascular activity in pentobarbital-anesthesized, morphine-premedicated, atropinized, right femoral artery and vein-cannulated mongrel dog assessed as decrease in diastolic pressure; format: ADME, organism-based, Canis lupus familiaris; settings: in vivo
Outline: (§2)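 Mongrel dogs atropinized (1 mg/kg) and checked for autonomic responsiveness with norepinephrine and N-isopropylnorepinephrine (0.1–0.2 µg/kg each). Drugs were given iv via an indwelling venous catheter in 2 mL 0.9% saline. Blood pressure and heart rate were recorded via an arterial catheter. Threshold dose was read from a linear plot of % fall in mean pressure against log dose.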

Canis familiaris [7] = test: Inhibition of N-isopropylnorepinephrine-induced inotropic effects in pentobarbital-anesthesized, morphine-premedicated, atropinized, right femoral artery and vein-cannulated mongrel dog up to 71 umol/kg; format: functional, organism-based; settings: Canis lupus familiaris
Canis familiaris [8] = species on record: Canis familiaris; test: Cardiovascular activity in pentobarbital-anesthesized, morphine-premedicated, atropinized, right femoral artery and vein-cannulated mongrel dog assessed as vasodepression; format: ADME, organism-based, Canis lupus familiaris; settings: in vivo; outline: as §2
Canis familiaris [9] = test: Inhibition of norepinephrine-induced inotropic effects in pentobarbital-anesthesized, morphine-premedicated, atropinized, right femoral artery and vein-cannulated mongrel dog up to 71 umol/kg; format: functional, organism-based; settings: Canis lupus familiaris
Canis familiaris [10] = test: Cardiovascular activity in pentobarbital-anesthesized, morphine-premedicated, atropinized, right femoral artery and vein-cannulated mongrel dog at 95 to 120 umol/kg in presence of metoclopramide; format: ADME, organism-based, Canis lupus familiaris; settings: in vivo
Canis familiaris [11] = test: Cardiovascular activity in pentobarbital-anesthesized, morphine-premedicated, atropinized, right femoral artery and vein-cannulated mongrel dog at 95 to 120 umol/kg in presence of haloperidol; format: ADME, organism-based, Canis lupus familiaris; settings: in vivo
Canis familiaris [12] = test: Cardiovascular activity in pentobarbital-anesthesized, morphine-premedicated, atropinized, right femoral artery and vein-cannulated mongrel dog assessed as decrease in mean blood pressure at 2.4 umol/kg relative to control; format: ADME, organism-based, Canis lupus familiaris; set-up: scale not given: the % may be the effect or the level left; settings: in vivo; outline: as §2
Canis familiaris [13] = species on record: Canis familiaris; test: Cardiovascular activity in pentobarbital-anesthesized, morphine-premedicated, atropinized, right femoral artery and vein-cannulated mongrel dog assessed as threshold dose required for decrease in mean blood pressure; format: ADME, organism-based, Canis lupus familiaris; settings: in vivo; outline: as §2
Canis familiaris [14] = test: Inhibition of norepinephrine-induced chronotropic effects in pentobarbital-anesthesized, morphine-premedicated, atropinized, right femoral artery and vein-cannulated mongrel dog up to 71 umol/kg; format: functional, organism-based; settings: Canis lupus familiaris
Canis familiaris [15] = species on record: Canis familiaris; test: Cardiovascular activity in pentobarbital-anesthesized, morphine-premedicated, atropinized, right femoral artery and vein-cannulated mongrel dog assessed as decrease in systolic pressure; format: ADME, organism-based, Canis lupus familiaris; settings: in vivo; outline: as §2
Canis familiaris [16] = test: Cardiovascular activity in pentobarbital-anesthesized, morphine-premedicated, atropinized, right femoral artery and vein-cannulated mongrel dog at 95 to 120 umol/kg; format: ADME, organism-based, Canis lupus familiaris; settings: in vivo
Canis familiaris [17] = test: Cardiovascular activity in pentobarbital-anesthesized, morphine-premedicated, atropinized, right femoral artery and vein-cannulated mongrel dog at 95 to 120 umol/kg in presence of propranolol; format: ADME, organism-based, Canis lupus familiaris; settings: in vivo
Canis familiaris [18] = test: Inhibition of N-isopropylnorepinephrine-induced blood pressure effects in pentobarbital-anesthesized, morphine-premedicated, atropinized, right femoral artery and vein-cannulated mongrel dog up to 71 umol/kg; format: functional, organism-based; settings: Canis lupus familiaris
Canis familiaris [19] = species on record: Canis familiaris; test: Reduction in dopamine-induced depressor response in pentobarbital-anesthesized, morphine-premedicated, atropinized, right femoral artery and vein-cannulated mongrel dog in presence of alpha-adrenergic blocker phenoxybenzamine; format: functional; settings: Canis lupus familiaris; outline: as §1
Canis familiaris [20] = species on record: Canis familiaris; test: Reduction in dopamine-induced depressor response in pentobarbital-anesthesized, morphine-premedicated, atropinized, right femoral artery and vein-cannulated mongrel dog; format: functional, organism-based; settings: Canis lupus familiaris; outline: as §1
Mus musculus [21] = test: Potentiation of apomorphine-induced sterotypic climbing in Swiss-Webster mouse at 42.5 to 59.4 umol/kg, ip administered 30 mins prior to apomorphine-challenge measured after 5 mins; format: functional, organism-based; settings: 47.5 to 59.4 umol/kg, in the assay text read “47.5 to 59.4 umol/kg” for “42.5 to 59.4 umol/kg”
Outline: (§3)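 Male Swiss–Webster mice (20–30 g) were dosed ip in 0.9% saline. Thirty minutes later they received apomorphine HCl, 1 mg/kg sc. Each mouse was placed in a wire-mesh cage and scored for vertical climbing after about 5 min of exploration, with two scores per animal averaged. Groups had 10 mice, compared with saline controls by two-tailed Student's t test.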

Canis familiaris [22] = test: Inhibition of norepinephrine-induced blood pressure effects in pentobarbital-anesthesized, morphine-premedicated, atropinized, right femoral artery and vein-cannulated mongrel dog up to 71 umol/kg; format: functional, organism-based; settings: Canis lupus familiaris
Canis familiaris [23] = test: Cardiovascular activity in pentobarbital-anesthesized, morphine-premedicated, atropinized, right femoral artery and vein-cannulated mongrel dog assessed as time required for decrease in mean blood pressure at 2.4 umol/kg; format: ADME, organism-based, Canis lupus familiaris; settings: in vivo; outline: as §2
Mus musculus [24] = test: Reduction in apomorphine-induced sterotypic climbing in Swiss-Webster mouse at 0.1 mg/kg, ip administered 30 mins prior to apomorphine-challenge measured after 5 mins; format: functional, organism-based; set-up: dose 0.1 mg/kg; outline: as §3

COc1ccc(CC2CCC(Cc3ccc(OC)c(OC)c3)C2N)cc1OC.Cl (centres undefined)
T1/2 (Canis familiaris [1]): 18 min
inhibition (Canis familiaris [2]): inactive
Activity (Canis familiaris [3]): 0.7 µmol/kg
Activity (Mus musculus [4]): 5.94 µmol/kg
Activity (Canis familiaris [5]): Active
Activity (Canis familiaris [6]): Dose-dependent effect
inhibition (Canis familiaris [7]): inactive
Activity (Canis familiaris [8]): Toxic
inhibition (Canis familiaris [9]): inactive
Activity (Canis familiaris [10]): Toxic
Activity (Canis familiaris [11]): Toxic
Activity (Canis familiaris [12]): 10%
Activity (Canis familiaris [13]): 1.2 µmol/kg
inhibition (Canis familiaris [14]): inactive
Activity (Canis familiaris [15]): Dose-dependent effect
Activity (Canis familiaris [16]): Toxic
Activity (Canis familiaris [17]): Toxic
inhibition (Canis familiaris [18]): inactive
ED50 (Canis familiaris [19]): 4 µmol/kg
Activity (Canis familiaris [20]): Dose-dependent effect
Activity (Mus musculus [21]): Active
inhibition (Canis familiaris [22]): inactive
Time (Canis familiaris [23]): < 1 min

O=C(CCCN1CCC(O)(c2ccc(Cl)cc2)CC1)c1ccc(F)cc1
Activity (Mus musculus [24]): Active
